From PubChem
GASC-1 inh = inhibitors of GASC-1 histone demethylase, primary screen, biochemical, fluorescence, DELFIA europium; GST-JMJD2C(1-420) H3K9me3 demethylation; inhibition, % at 2.35 µM; hit rate 0.069% among 330,000;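 active = more than half of a compound's replicate wells show inhibition beyond 50%, single wells judged on their own value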;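 note: signal counts dimethyl H3K9 product captured on neutravidin plate; 0% = median of DMSO wells and 100% = 0.3 times that DMSO median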
PP5 inh = PP5 phosphatase inhibitors, primary screen, biochemical, fluorescence. hit rate 0.18% among 320,000. inhibition, % at 6.7 µM. purified PP5c, OMFP substrate fluorescence;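 active = inhibition above the campaign's mean inhibition across all tested compounds plus 3 SD, cut at about 9.5% in these data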;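 note: 0% = DMSO only and 100% = 100 µM cantharidin control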
m5-HT2A agonist = mouse Htr2a agonists via beta-arrestin recruitment, primary screen, cell-based, luminescence. 5-hydroxytryptamine receptor 2A (Mus musculus), P35363. CHO-K1 mHTR2A beta-arrestin complementation; percent of 30 µM serotonin response. activation, % at 7.6 µM. hit rate 0.66% among 360,000;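 active = activation above a run cutoff, the mean activation of all tested compounds plus 3 SD, cut at about 14% in these data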;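 note: 0% = plate median of compound wells and 100% = 30 µM serotonin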
T cell modulator = modulators of CD8 T cell-vesicle binding, primary screen, mouse 2C CD8+ T cells, flow cytometry; response (vesicle binding), % at 7 µM; hit rate 0.068% among 330,000; 2C CD8+ T cell-vesicle binding; stronger effect = lower value; AID 2052, 2009;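 active = response, share of CD8 T cells binding vesicles, and their 90th percentile fluorescence all below set limits, cut at about 80% in these data, passing the limit was not always enough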;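 note: values below 100% mean blocked vesicle binding to the CD8+ T cells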
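Test system: purified 2C TCR transgenic mouse naive CD8+ T cells. Probe or stimulus: QL9-peptide-loaded Drosophila micro-vesicles bearing Ld, ICAM-1 and B7-1. Incubation: binding step 1.5 h, 37 °C, antibody labelling 20 min, ice. Measured by: flow cytometry of vesicle-bound cells.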
PP1 inh = PP1-alpha phosphatase inhibitors, primary screen, counter-screen for PP5 inhibitor project, biochemical, fluorescence, OMFP substrate, single point; inhibition, % at 6.7 µM; hit rate 0.9% among 320,000; purified PP1alpha;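 active = inhibition above the mean inhibition of all tested compounds plus 3 SD, computed separately for each screening campaign, cut at about 15% in these data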
OPRM1 ag = OPRM1 agonists via beta-arrestin recruitment, confirmation, counter-screen for mouse HTR2A agonist project, cell-based, luminescence, single concentration; activation, % at 9.3 µM; shares compounds with m5-HT2A agonist; hit rate 5.3% among 2,300; U2OS OPRM1 beta-arrestin PathHunter; DMSO 0%, DAMGO 9.3 µM 100%;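 active = mean activation above the mean of DMSO-only wells plus 3 SD, cut at about 0.5% in these data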
Target sequence (P35372 whole entry, looked up): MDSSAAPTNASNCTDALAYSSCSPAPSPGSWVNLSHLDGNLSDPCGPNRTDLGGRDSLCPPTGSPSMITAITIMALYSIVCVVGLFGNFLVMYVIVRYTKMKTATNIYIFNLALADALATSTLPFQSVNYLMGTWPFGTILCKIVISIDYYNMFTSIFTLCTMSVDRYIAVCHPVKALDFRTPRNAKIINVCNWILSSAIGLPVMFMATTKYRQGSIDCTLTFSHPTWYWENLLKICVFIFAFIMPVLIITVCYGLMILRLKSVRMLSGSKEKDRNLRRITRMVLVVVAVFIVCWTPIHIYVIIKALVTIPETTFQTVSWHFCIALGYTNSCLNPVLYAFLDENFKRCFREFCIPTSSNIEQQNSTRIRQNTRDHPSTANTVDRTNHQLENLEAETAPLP
HTR2A ag conf = mouse HTR2A agonists, beta-arrestin recruitment, confirmation, cell-based, luminescence, CHO-K1 PathHunter, triplicate; shares compounds with m5-HT2A agonist; DMSO 0%, 30 µM serotonin 100%; activation, % at 7.6 µM; hit rate 19% among 2,300; AID 624381, 2012;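 active = mean activation across triplicates above the hit threshold derived in the original primary screen, cut at about 15% in these data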
An asterisk follows results filed as active. An excerpt weighted towards active compounds, which were near 1.7% of everything screened.

Cc1cc(C)cc(NC(=O)/C(C#N)=C/c2cn(CC(=O)NCc3ccco3)c3ccccc23)c1 was read as GASC-1 inh 3.8, PP5 inh -0.4, m5-HT2A agonist 4.5, T cell modulator 360.8 and PP1 inh 4.1.
For Cc1ccccc1OCC(=O)Nc1cccc(S(=O)(=O)NC2=NCCCCC2)c1 the results were GASC-1 inh 4.9, PP5 inh 0.4, m5-HT2A agonist -8.2, T cell modulator 641.8 and PP1 inh -1.2.
For CC1CCc2nc(NC(=O)Nc3ccc4c(c3)OCO4)sc2C1 (configuration not stated) the results were GASC-1 inh 2.2, PP5 inh -3.8, m5-HT2A agonist -2.6, T cell modulator 467.3 and PP1 inh 6.9.
`COc1cc(/C=C/c2ccc3cccc(O)c3n2)cc(OC)c1OC` gave GASC-1 inh -5.3, PP5 inh 2.0, m5-HT2A agonist -5.4, T cell modulator 250.8 and PP1 inh 8.1.
For COc1cc2[nH]c(C(=O)N3CC(C)OC(C)C3)cc2c(OC)c1OC (configuration not stated) the results were GASC-1 inh 7.9, PP5 inh -0.1, m5-HT2A agonist -1.7, T cell modulator 157.8 and PP1 inh 2.3.
Cc1c(-c2cccc(NC(=O)c3cccs3)c2)nc2ncccn12 was read as GASC-1 inh 1.3, PP5 inh 3.0, m5-HT2A agonist 15.4*, T cell modulator 342.0, PP1 inh 4.7, OPRM1 ag -0.5 and HTR2A ag conf 7.1.
`COC(=O)[C@@H](CC(C)C)N(Cc1ccccc1)S(=O)(=O)N(Cc1ccccc1)[C@@H](CC(C)C)C(=O)OC` gave GASC-1 inh 1.3, m5-HT2A agonist 5.1 and T cell modulator 614.3.
For CCOc1cc(C2C(C(C)=O)=C(C)Nc3ncnn32)ccc1O (configuration not stated) the results were GASC-1 inh 5.2, PP5 inh 0.0, m5-HT2A agonist 14.6*, T cell modulator 116.4, PP1 inh -2.0, OPRM1 ag -0.7 and HTR2A ag conf -2.5.
`c1ccc(CCN=C2CCCc3c2[nH]c2ccccc32)cc1` gave GASC-1 inh 8.8, PP5 inh -2.4, m5-HT2A agonist 15.3*, T cell modulator 808.6, PP1 inh -3.1, OPRM1 ag -0.2 and HTR2A ag conf 28.4*.
Screening CNCCCN1c2ccccc2CCc2ccccc21 returned GASC-1 inh -3.0, PP5 inh -1.2, m5-HT2A agonist 31.4*, T cell modulator 560.6, PP1 inh 3.3, OPRM1 ag -0.6 and HTR2A ag conf -6.7.
`CCCCN(C(=O)C1CCCC1)C1CCS(=O)(=O)C1` (configuration not stated) gave GASC-1 inh 5.2 and m5-HT2A agonist 1.0.
For O=C(/C=C/c1ccccc1O)c1ccccc1 the results were m5-HT2A agonist 2.0.
CSc1nsc(NN)n1 was read as m5-HT2A agonist 1.1.
For CC(C)NC(=O)CSc1nnc2sc3ccccc3n12 the results were GASC-1 inh -8.8, PP5 inh -0.8, m5-HT2A agonist -1.4, T cell modulator 405.9 and PP1 inh -1.4.
Screening COc1ccc2[nH]c(C)c(CCNC(=S)Nc3ccccc3C)c2c1 returned GASC-1 inh 5.8, PP5 inh -1.1, m5-HT2A agonist 16.5*, T cell modulator 223.1, PP1 inh -1.5, OPRM1 ag -0.5 and HTR2A ag conf -3.6.
Screening COc1ccc(C(=O)N=C2SC3CS(=O)(=O)CC3N2c2ccc(C(C)=O)cc2)cc1 (configuration not stated) returned GASC-1 inh inconclusive, PP5 inh 3.1, m5-HT2A agonist 15.7*, T cell modulator 655.2, PP1 inh -0.2, OPRM1 ag -0.1 and HTR2A ag conf -4.6.
`O=[N+]([O-])c1cc(-c2nnc(Nc3ccc(O)cc3)c3ccccc23)ccc1N1CCOCC1` gave GASC-1 inh 1.6, PP5 inh 3.9, m5-HT2A agonist 31.3*, T cell modulator 365.6, PP1 inh 2.5, OPRM1 ag -0.2 and HTR2A ag conf 21.2*.
Screening CCOc1ccccc1CN1CCNC(=O)C1CC(=O)NCCN1CCOC1=O (configuration not stated) returned GASC-1 inh -16.9, PP5 inh 0.1, m5-HT2A agonist 15.0*, T cell modulator 158.3, PP1 inh -5.7, OPRM1 ag -0.3 and HTR2A ag conf -3.0.
`O=c1[nH]ccc2c(O)cccc12` gave GASC-1 inh 0.5, PP5 inh -2.4, m5-HT2A agonist 16.2*, T cell modulator 588.8, PP1 inh -1.8, OPRM1 ag 0.7* and HTR2A ag conf 3.8.
For C[C@@H]1CN([C@@H](C)CO)C(=O)CCCn2nncc2CO[C@@H]1CN(C)S(=O)(=O)c1ccc2ccccc2c1 the results were m5-HT2A agonist -0.9.
`CCN(CC)CCN(Cc1cc2cc3c(cc2[nH]c1=O)OCO3)C(=S)NCC(C)C` gave GASC-1 inh -1.4, PP5 inh 0.2, m5-HT2A agonist 9.4, T cell modulator 202.4 and PP1 inh -2.7.
`CC(C)Cn1c(O)c2ccc(C(=O)N=NC(=O)c3cccnc3)cc2c1O` gave GASC-1 inh 2.2, PP5 inh 2.9, m5-HT2A agonist 4.3, T cell modulator 261.1 and PP1 inh 3.2.
`Cc1cc(C(=O)CSc2nc3ccccc3[nH]2)c(C)n1CC1CCCO1` (configuration not stated) gave GASC-1 inh -10.2, PP5 inh -1.2, m5-HT2A agonist 25.2*, T cell modulator 396.7, PP1 inh 1.6, OPRM1 ag 0.0 and HTR2A ag conf 10.0.
For Cc1nn(CC(=O)Nc2cccc(C(F)(F)F)c2)c(=O)c2cccn12 the results were GASC-1 inh 4.5, PP5 inh 3.5, m5-HT2A agonist -0.3, T cell modulator 383.3 and PP1 inh 0.0.
